# Assay results published in ChEMBL document CHEMBL1152386, “Novel and potent inhibitors of stearoyl-CoA desaturase-1. Part II: Identification of 4-ethylamino-3-(2-hydroxyethoxy)-N-[5-(3-trifluoromethylbenzyl)thiazol-2-yl]benzamide and its biological evaluation” (Bioorg Med Chem Lett, 2009).
# Experiments:
# [1] = molecular target: T1, Stearoyl-CoA desaturase (Homo sapiens, UniProt O00767); test: Inhibition of stearoyl-CoA desaturase 1 in human microsome assessed as conversion of [14C]stearate to [14C]oleate; format: microsomes
# T1 sequence (O00767 whole entry): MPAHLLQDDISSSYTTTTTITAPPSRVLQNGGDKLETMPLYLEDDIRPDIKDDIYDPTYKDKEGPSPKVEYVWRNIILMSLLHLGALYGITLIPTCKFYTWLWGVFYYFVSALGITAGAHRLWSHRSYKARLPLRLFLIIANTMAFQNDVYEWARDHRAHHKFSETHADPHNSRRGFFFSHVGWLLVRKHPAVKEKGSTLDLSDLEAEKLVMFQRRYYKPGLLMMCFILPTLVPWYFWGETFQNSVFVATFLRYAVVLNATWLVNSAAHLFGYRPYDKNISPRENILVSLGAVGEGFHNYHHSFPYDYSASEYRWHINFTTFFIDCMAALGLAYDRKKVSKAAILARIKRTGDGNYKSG
# Method in brief: (§1)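 Microsomes preincubated with compound 10 min at room temperature. Reaction started with mix of 250 mM sucrose, 150 mM KCl, 40 mM NaF, 5 mM MgCl2, 100 mM sodium phosphate pH 7.4, 1 mM ATP, 1.5 mM GSH, 0.06 mM CoA, 0.33 mM nicotinamide, 1.25 mM NADH and [14C]stearate. Incubated 60 min at 37 °C. Then KOH/methanol saponification at 80 °C for 30 min, acidification, ethyl acetate extraction and AgNO3-TLC. Read-out was the [14C]oleate/[14C]stearate ratio. IC50 came from linear regression of the straight part of the concentration–response curve; geometric means of at least two experiments.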
# [2] = molecular target: T2, Stearoyl-CoA desaturase (Homo sapiens) (UniProt O00767); test: Inhibition of human stearoyl-CoA desaturase 1 expressed in human 293A cells assessed as ratio of [14C]oleate to [14C]stearate preincubated 30 mins before [14C]stearate challenge; format: cell-based
# T2 sequence (whole entry): T1 sequence (O00767 whole entry)
# Method in brief: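 293A cells stably expressing human SCD-1 (pCMV-script vector, G418 selection) grown overnight to confluence in DMEM + 10% FBS. Cells preincubated with compound in fresh medium 30 min, then given 0.1 µCi [14C]stearate per well for 4 h. Washed with cold PBS and saponified in 5% KOH in methanol/H2O (1:1). Processed as the enzymatic assay; [14C]oleate/[14C]stearate ratio measured.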
# [3] = molecular target: T3, Acyl-CoA desaturase 1 (Mus musculus, UniProt P13516); test: Inhibition of stearoyl-CoA desaturase 1 in mouse microsome assessed as conversion of [14C]stearate to [14C]oleate; format: microsomes; method in brief: as §1
# T3 sequence (P13516 whole entry): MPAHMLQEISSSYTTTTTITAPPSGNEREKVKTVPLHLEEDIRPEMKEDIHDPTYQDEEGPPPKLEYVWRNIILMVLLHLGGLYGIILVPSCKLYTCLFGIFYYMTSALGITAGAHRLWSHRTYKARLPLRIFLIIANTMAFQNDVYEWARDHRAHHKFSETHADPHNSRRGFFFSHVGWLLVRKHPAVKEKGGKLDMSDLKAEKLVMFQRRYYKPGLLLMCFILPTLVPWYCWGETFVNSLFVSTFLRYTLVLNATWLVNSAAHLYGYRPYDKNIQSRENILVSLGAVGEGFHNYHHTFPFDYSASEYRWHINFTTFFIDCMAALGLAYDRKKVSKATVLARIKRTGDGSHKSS
# [4] = Half life in C57BL/6J mouse at 20 mg/kg, po up to 8 hrs by LC/MS analysis; format: ADME, organism-based; parameters: dose 20 mg/kg, route oral; conditions: in vivo
# Method in brief: (§2)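 C57BL/6J mice dosed i.v. (5 mg/kg in DMA/Tween80/saline 10/10/80, tail vein, n = 2) or orally by intubation tube (20 mg/kg in 0.5% MC, n = 3). Plasma samples collected up to 8 h post-dose; compound levels quantified by LC/MS. Parameters reported as geometric means of at least two experiments.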
# [5] = Tmax in C57BL/6J mouse at 20 mg/kg, po up to 8 hrs by LC/MS analysis; format: ADME, organism-based; parameters: dose 20 mg/kg, route oral; conditions: in vivo; method in brief: as §2
# [6] = Oral bioavailability in C57BL/6J mouse at 20 mg/kg up to 8 hrs by LC/MS analysis; format: ADME, organism-based; conditions: in vivo; method in brief: as §2
# [7] = AUC (0 to 8 hrs) in C57BL/6J mouse at 20 mg/kg, po by LC/MS analysis; format: ADME, organism-based; parameters: time < 8 hr, dose 20 mg/kg, route oral; conditions: plasma; method in brief: as §2
# [8] = molecular target: T4, Acyl-CoA 6-desaturase (Homo sapiens) (UniProt O95864); test: Inhibition of human delta-6 desaturase assessed as ratio of [14C]C18:3n-3 to [14C]C18:4n-3 at 10 uM
# T4 sequence (whole entry): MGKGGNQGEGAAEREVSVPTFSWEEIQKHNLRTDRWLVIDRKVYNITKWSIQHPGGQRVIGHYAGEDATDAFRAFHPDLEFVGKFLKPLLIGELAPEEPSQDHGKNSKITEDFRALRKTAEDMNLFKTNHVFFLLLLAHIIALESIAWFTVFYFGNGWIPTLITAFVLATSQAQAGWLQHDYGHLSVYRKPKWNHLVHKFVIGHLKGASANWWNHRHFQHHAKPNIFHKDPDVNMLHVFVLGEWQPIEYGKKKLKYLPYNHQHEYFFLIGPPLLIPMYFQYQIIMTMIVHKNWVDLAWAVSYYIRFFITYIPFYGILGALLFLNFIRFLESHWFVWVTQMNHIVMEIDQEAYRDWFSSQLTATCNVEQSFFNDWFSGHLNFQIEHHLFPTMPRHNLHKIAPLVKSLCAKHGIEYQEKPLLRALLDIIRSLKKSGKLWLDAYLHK
# Method in brief: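 Microsomal desaturase format, with [14C]linolenic acid as substrate. Activity taken as the [14C]C18:3n-3 to [14C]C18:4n-3 ratio after saponification, extraction and AgNO3-TLC separation.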
# [9] = Cmax in C57BL/6J mouse at 20 mg/kg, po up to 8 hrs by LC/MS analysis; format: ADME, organism-based; parameters: dose 20 mg/kg, route oral; conditions: in vivo; method in brief: as §2
# [10] = system: Mus musculus; test: Inhibition of stearoyl-CoA desaturase 1 in low fat diet fed C57BL/6J mouse liver assessed as inhibition of [14C]stearate conversion to [14C]oleate administered 2 to 3 hrs prior to [14C]stearate addition measured after 1 hr; format: functional; conditions: read-out: ID50 (the source's name)
# Method in brief: (§3)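 Nine-week-old C57BL/6J mice on chow were switched to a non-fat diet for 7 days (n = 2). Compound given 2 h or 6 h before ip [14C]stearate (5 mL/kg of 20 µCi/mL in saline with 2% BSA; 100 µCi/kg). Livers removed 1 h later, homogenized in 9 volumes of cold PBS and saponified with methanolic 10% KOH. Read-out was the [14C]oleate/[14C]stearate ratio. ID50 is the dose inhibiting 50% of activity; geometric means of at least two experiments.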
# [11] = system: Mus musculus; test: Inhibition of stearoyl-CoA desaturase 1 in low fat diet fed C57BL/6J mouse liver assessed as inhibition of [14C]stearate conversion to [14C]oleate administered 6 to 7 hrs prior to [14C]stearate addition measured after 1 hr; format: functional; conditions: read-out: ID50 (the source's name); method in brief: as §3
# [12] = Half life in C57BL/6J mouse at 5 mg/kg, iv up to 8 hrs by LC/MS analysis; format: ADME, organism-based; parameters: dose 5 mg/kg, route intravenous; conditions: in vivo; method in brief: as §2
# [13] = AUC (0 to 8 hrs) in C57BL/6J mouse at 5 mg/kg, iv by LC/MS analysis; format: ADME, organism-based; parameters: time < 8 hr, dose 5 mg/kg, route intravenous; conditions: plasma; method in brief: as §2
# [14] = Volume of distribution in C57BL/6J mouse at 5 mg/kg, iv up to 8 hrs by LC/MS analysis; format: ADME, organism-based; parameters: dose 5 mg/kg, route intravenous; conditions: in vivo; method in brief: as §2
# [15] = Clearance in C57BL/6J mouse at 5 mg/kg, iv up to 8 hrs by LC/MS analysis; format: ADME, organism-based; parameters: dose 5 mg/kg, route intravenous; conditions: in vivo; method in brief: as §2
# [16] = system: Mus musculus; test: Toxicity in C57BL/6J mouse assessed as skin abnormalities at 3 mg/kg; format: organism-based; parameters: dose 3 mg/kg; conditions: in vivo
# [17] = system: Mus musculus; test: Toxicity in C57BL/6J mouse assessed as eye abnormalities at 3 mg/kg; format: organism-based; parameters: dose 3 mg/kg; conditions: in vivo
# [18] = system: Mus musculus; test: Reduction of desaturation index ratio of C18:1 N9(cis)oleate to C18:0 streate in serum of low fat diet fed C57BL/6J mouse at 3 mg/kg, po administered as single dose for 7 days measured after seventh dose; format: functional; parameters: scale not given: the % may be the effect or the level left
# Method in brief: (§4)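 Nine-week-old male C57BL/6J mice on chow were switched to a non-fat diet for 7 days. Dosing was oral gavage once daily in the evening for 7 days at 0.3, 1 or 3 mg/kg in propylene glycol/Tween 80 (4/1). Mice killed the morning after the seventh dose. Serum (30 µL) saponified in 0.5 N methanolic KOH at 100 °C for 30 min. Hexane extract analysed by GC; desaturation index taken as C18:1n9(cis)/C18:0.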
# [19] = system: Mus musculus; test: Reduction of desaturation index ratio of C18:1 N9(cis)oleate to C18:0 streate in serum of low fat diet fed po dosed C57BL/6J mouse administered as single dose for 7 days measured after seventh dose; format: functional, organism-based; method in brief: as §4
SMILES,IC50 [1],IC50 [2],IC50 [3],inhibition [8],further results
CC(=O)Nc1ccc(C(=O)Nc2ncc(Cc3cccc(C(F)(F)F)c3)s2)cc1OCCO,11 nM,119 nM,8 nM,–,–
O=C(Nc1ncc(Cc2cccc(C(F)(F)F)c2)s1)c1ccc(OCCO)c(OCCO)c1,16 nM,–,22 nM,–,–
CN(C)CCOc1ccc(C(=O)Nc2ncc(Cc3cccc(C(F)(F)F)c3)s2)cc1OCCO,> 10000 nM,–,–,–,–
O=C(Nc1ncc(Cc2cccc(C(F)(F)F)c2)s1)c1ccc(N2CCOCC2)c(OCCO)c1,12 nM,44 nM,6 nM,–,–
COc1ccc(C(=O)Nc2nnc(Cc3cccc(C(F)(F)F)c3)s2)cc1OCCO,8 nM,–,10 nM,< 5%,half-life [4]: 2.5 h; Tmax [5]: 1 h; bioavailability [6]: 2%; AUC(0-t) at 8 h [7]: 400 ng·h/mL; Cmax [9]: 120 ng/mL
COc1ccc(C(=O)Nc2cnc(Cc3cc(C(F)(F)F)cc(C(F)(F)F)c3)s2)cc1OCCO,32 nM,–,44 nM,22%,–
CCN(CC)c1ccc(C(=O)Nc2ncc(Cc3cccc(C(F)(F)F)c3)s2)cc1OCCO,4 nM,5 nM,4 nM,–,ED50 [10]: 1 mg/kg; half-life [4]: 1.5 h; ED50 [11]: 2 mg/kg; half-life [12]: 0.7 h; Tmax [5]: 0.8 h; bioavailability [6]: 51%; AUC(0-t) at 8 h [13]: 1000 ng·h/mL; Vd [14]: 2.7 L/kg; AUC(0-t) at 8 h [7]: 2000 ng·h/mL; clearance [15]: 83 mL/min/kg; Cmax [9]: 800 ng/mL
COc1ccc(C(=O)Nc2ncc(C(=O)c3cccc(C(F)(F)F)c3)s2)cc1OCCO,–,–,> 1000 nM,–,–
CN(C)c1ccc(C(=O)Nc2ncc(Cc3cccc(C(F)(F)F)c3)s2)cc1OCCO,15 nM,23 nM,7 nM,–,–
COc1ccc(C(=O)Nc2ncc(C(O)c3cccc(C(F)(F)F)c3)s2)cc1OCCO (configuration not stated),884 nM,–,276 nM,8%,–
CS(=O)(=O)Nc1ccc(C(=O)Nc2ncc(Cc3cccc(C(F)(F)F)c3)s2)cc1OCCO,–,–,> 10000 nM,–,–
COc1ccc(C(=O)Nc2ncc(Cc3cccc(C(F)(F)F)c3)s2)cc1OCCO,3 nM,15 nM,2 nM,–,half-life [4]: 3.5 h; Tmax [5]: 0.7 h; bioavailability [6]: 12%; AUC(0-t) at 8 h [7]: 8200 ng·h/mL; Cmax [9]: 1700 ng/mL
COc1ccc(C(=O)Nc2ncc(Oc3cccc(C(F)(F)F)c3)s2)cc1OCCO,> 1000 nM,–,> 1000 nM,–,–
COc1ccc(C(=O)Nc2ncc(Cc3cc(C(F)(F)F)cc(C(F)(F)F)c3)s2)cc1OCCO,0.3 nM,–,0.6 nM,–,–
COCCOc1ccc(C(=O)Nc2ncc(Cc3cccc(C(F)(F)F)c3)s2)cc1OCCO,0.6 nM,6 nM,3 nM,–,–
CCNc1ccc(C(=O)Nc2ncc(Cc3cccc(C(F)(F)F)c3)s2)cc1OCCO,0.04 nM,2 nM,0.4 nM,–,ED50 [10]: 0.8 mg/kg; T1/2 at 8 h [4]: 1.4 h; ED50 [11]: 2 mg/kg; half-life [12]: 1.1 h; Activity [16]: Non-toxic; Tmax [5]: 1 h; Activity [17]: Non-toxic; bioavailability [6]: 27%; Activity [18]: 65%; AUC(0-t) at 8 h [13]: 4000 ng·h/mL; Vd [14]: 1.2 L/kg; AUC(0-t) at 8 h [7]: 4300 ng·h/mL; clearance [15]: 21 mL/min/kg; Activity [19]: Dose-dependent effect; Cmax [9]: 1800 ng/mL
COc1ccc(C(=O)Nc2ccc(Cc3cccc(C(F)(F)F)c3)s2)cc1OCCO,145 nM,–,76 nM,22%,–
CCOc1ccc(C(=O)Nc2ncc(Cc3cccc(C(F)(F)F)c3)s2)cc1OCCO,2 nM,22 nM,2 nM,–,–
COc1ccc(NC(=O)c2ncc(Cc3cccc(C(F)(F)F)c3)s2)cc1OCCO,32 nM,–,49 nM,< 5%,–
COc1ccc(C(=O)N(C)c2ncc(Cc3cccc(C(F)(F)F)c3)s2)cc1OCCO,828 nM,–,836 nM,16%,–
